Test results from ChEMBL document CHEMBL4689842, “EUbOPEN Chemogenomics Library wave 1” (2021).

Experiments:
Format in all cases: toxicity, cell-based
Fibroblast [1] = test: Multiplex assay against human fibroblast
How it was run: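 On a CQ1 microscope at 37°C and 5% CO2, live cells were imaged after compound addition. They had been stained at seeding with Hoechst33342, BioTracker Green Microtubule Cytoskeleton Dye, MitoTracker Red and Annexin V Alexa Fluor 680. CellPathfinder machine-learning gating assigned cells to Hoechst high-intensity objects or normal cells, normal cells to healthy, pyknosed or fragmented nuclei, and pyknosed cells to mitotic or apoptotic. Tubulin, mitochondrial-mass and membrane-permeability phenotypes are per cents of healthy-nucleus cells.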

U2OS = test: Incucyte cell viability with U2OS; details: human, 10 µM, compound concentration 10 uM; also: filed as whole numbers so only -1 and 0 and 1 occur
HEK-293T = test: Incucyte cell viability with HEK293T; details: human, 10 µM, compound concentration 10 uM; also: filed as whole numbers so only -1 and 0 and 1 occur
Fibroblast [2] = test: Incucyte cell viability with human fibroblast; details: 10 µM, compound concentration 10 uM; also: filed as whole numbers so only -1 and 0 and 1 occur
[3] = 12 h, 1 µM, compound concentration 1 uM, replicate 1
[4] = 12 h, 1 µM, compound concentration 1 uM, replicate 2
[5] = 12 h, 10 µM, compound concentration 10 uM, replicate 1
[6] = 12 h, 10 µM, compound concentration 10 uM, replicate 2
[7] = 24 h, 1 µM, compound concentration 1 uM, replicate 1
[8] = 24 h, 1 µM, compound concentration 1 uM, replicate 2
[9] = 24 h, 10 µM, compound concentration 10 uM, replicate 1
[10] = 24 h, 10 µM, compound concentration 10 uM, replicate 2
[11] = 0 h, replicate number 1, timepoint 0 hours
[12] = 6 h, replicate number 1, timepoint 6 hours
[13] = 6 h, replicate number 2, timepoint 6 hours
[14] = 12 h, replicate number 1, timepoint 12 hours
[15] = 18 h, replicate number 1, timepoint 18 hours
[16] = 24 h, replicate number 1, timepoint 24 hours

SMILES: CNC(=O)c1cc(Oc2ccc(NC(=O)Nc3cc(C(C)(C)C)nn3-c3ccc4ncccc4c3)c(F)c2)ccn1 [REBASTINIB]
- Population Apoptotic (%) (Fibroblast [1]; [3]): 90%
- Population Fragmented Nuclei (%) (Fibroblast [1]; [3]): 24%
- Population Healthy Nuclei (%) (Fibroblast [1]; [3]): 66%
- Population Hoechst High Intensity Objects (%) (Fibroblast [1]; [3]): 10%
- Population Membrane Permeable-Phenotype (%) (Fibroblast [1]; [3]): 4%
- Population Mitochondria Different-Phenotype (%) (Fibroblast [1]; [3]): 2%
- Population Mitotic Cells (%) (Fibroblast [1]; [3]): 10%
- Population Normal (%) (Fibroblast [1]; [3]): 89%
- Population Pyknosed Nuclei (%) (Fibroblast [1]; [3]): 9%
- Population Tubulin-Different-Phenotype (%) (Fibroblast [1]; [3]): 4%
- Total Cell Count (Fibroblast [1]; [3]): 237
- Population Apoptotic (%) (Fibroblast [1]; [4]): 40%
- Population Fragmented Nuclei (%) (Fibroblast [1]; [4]): 56%
- Population Healthy Nuclei (%) (Fibroblast [1]; [4]): 32%
- Population Hoechst High Intensity Objects (%) (Fibroblast [1]; [4]): 38%
- Population Membrane Permeable-Phenotype (%) (Fibroblast [1]; [4]): 26%
- Population Mitochondria Different-Phenotype (%) (Fibroblast [1]; [4]): 6%
- Population Mitotic Cells (%) (Fibroblast [1]; [4]): 60%
- Population Normal (%) (Fibroblast [1]; [4]): 61%
- Population Pyknosed Nuclei (%) (Fibroblast [1]; [4]): 10%
- Population Tubulin-Different-Phenotype (%) (Fibroblast [1]; [4]): 26%
- Total Cell Count (Fibroblast [1]; [4]): 75
- Population Apoptotic (%) (Fibroblast [1]; [5]): 59%
- Population Fragmented Nuclei (%) (Fibroblast [1]; [5]): 20%
- Population Healthy Nuclei (%) (Fibroblast [1]; [5]): 59%
- Population Hoechst High Intensity Objects (%) (Fibroblast [1]; [5]): 8%
- Population Membrane Permeable-Phenotype (%) (Fibroblast [1]; [5]): 10%
- Population Mitochondria Different-Phenotype (%) (Fibroblast [1]; [5]): 16%
- Population Mitotic Cells (%) (Fibroblast [1]; [5]): 40%
- Population Normal (%) (Fibroblast [1]; [5]): 91%
- Population Pyknosed Nuclei (%) (Fibroblast [1]; [5]): 19%
- Population Tubulin-Different-Phenotype (%) (Fibroblast [1]; [5]): 44%
- Total Cell Count (Fibroblast [1]; [5]): 238
- Population Apoptotic (%) (Fibroblast [1]; [6]): 85%
- Population Fragmented Nuclei (%) (Fibroblast [1]; [6]): 54%
- Population Healthy Nuclei (%) (Fibroblast [1]; [6]): 24%
- Population Hoechst High Intensity Objects (%) (Fibroblast [1]; [6]): 45%
- Population Membrane Permeable-Phenotype (%) (Fibroblast [1]; [6]): 0%
- Population Mitochondria Different-Phenotype (%) (Fibroblast [1]; [6]): 37%
- Population Mitotic Cells (%) (Fibroblast [1]; [6]): 14%
- Population Normal (%) (Fibroblast [1]; [6]): 55%
- Population Pyknosed Nuclei (%) (Fibroblast [1]; [6]): 21%
- Population Tubulin-Different-Phenotype (%) (Fibroblast [1]; [6]): 50%
- Total Cell Count (Fibroblast [1]; [6]): 60
- Population Apoptotic (%) (Fibroblast [1]; [7]): 83%
- Population Fragmented Nuclei (%) (Fibroblast [1]; [7]): 24%
- Population Healthy Nuclei (%) (Fibroblast [1]; [7]): 64%
- Population Hoechst High Intensity Objects (%) (Fibroblast [1]; [7]): 12%
- Population Membrane Permeable-Phenotype (%) (Fibroblast [1]; [7]): 2%
- Population Mitochondria Different-Phenotype (%) (Fibroblast [1]; [7]): 2%
- Population Mitotic Cells (%) (Fibroblast [1]; [7]): 16%
- Population Normal (%) (Fibroblast [1]; [7]): 87%
- Population Pyknosed Nuclei (%) (Fibroblast [1]; [7]): 11%
- Population Tubulin-Different-Phenotype (%) (Fibroblast [1]; [7]): 3%
- Total Cell Count (Fibroblast [1]; [7]): 239
- Population Apoptotic (%) (Fibroblast [1]; [8]): 33%
- Population Fragmented Nuclei (%) (Fibroblast [1]; [8]): 56%
- Population Healthy Nuclei (%) (Fibroblast [1]; [8]): 37%
- Population Hoechst High Intensity Objects (%) (Fibroblast [1]; [8]): 30%
- Population Membrane Permeable-Phenotype (%) (Fibroblast [1]; [8]): 5%
- Population Mitochondria Different-Phenotype (%) (Fibroblast [1]; [8]): 10%
- Population Mitotic Cells (%) (Fibroblast [1]; [8]): 66%
- Population Normal (%) (Fibroblast [1]; [8]): 69%
- Population Pyknosed Nuclei (%) (Fibroblast [1]; [8]): 5%
- Population Tubulin-Different-Phenotype (%) (Fibroblast [1]; [8]): 31%
- Total Cell Count (Fibroblast [1]; [8]): 73
- Population Apoptotic (%) (Fibroblast [1]; [9]): 52%
- Population Fragmented Nuclei (%) (Fibroblast [1]; [9]): 24%
- Population Healthy Nuclei (%) (Fibroblast [1]; [9]): 57%
- Population Hoechst High Intensity Objects (%) (Fibroblast [1]; [9]): 14%
- Population Membrane Permeable-Phenotype (%) (Fibroblast [1]; [9]): 4%
- Population Mitochondria Different-Phenotype (%) (Fibroblast [1]; [9]): 28%
- Population Mitotic Cells (%) (Fibroblast [1]; [9]): 47%
- Population Normal (%) (Fibroblast [1]; [9]): 85%
- Population Pyknosed Nuclei (%) (Fibroblast [1]; [9]): 17%
- Population Tubulin-Different-Phenotype (%) (Fibroblast [1]; [9]): 54%
- Total Cell Count (Fibroblast [1]; [9]): 229
- Population Apoptotic (%) (Fibroblast [1]; [10]): 70%
- Population Fragmented Nuclei (%) (Fibroblast [1]; [10]): 52%
- Population Healthy Nuclei (%) (Fibroblast [1]; [10]): 22%
- Population Hoechst High Intensity Objects (%) (Fibroblast [1]; [10]): 33%
- Population Membrane Permeable-Phenotype (%) (Fibroblast [1]; [10]): 33%
- Population Mitochondria Different-Phenotype (%) (Fibroblast [1]; [10]): 44%
- Population Mitotic Cells (%) (Fibroblast [1]; [10]): 30%
- Population Normal (%) (Fibroblast [1]; [10]): 66%
- Population Pyknosed Nuclei (%) (Fibroblast [1]; [10]): 25%
- Population Tubulin-Different-Phenotype (%) (Fibroblast [1]; [10]): 44%
- Total Cell Count (Fibroblast [1]; [10]): 60
- Growth Rate (U2OS; [11]): 1
- Growth Rate (U2OS; [12]): 0
- Growth Rate (U2OS; [13]): 1
- Growth Rate (U2OS; [14]): 0
- Growth Rate (U2OS; [15]): 0
- Growth Rate (U2OS; [16]): 0
- Growth Rate (HEK-293T; 0 h, replicate number 2, timepoint 0 hours): 0
- Growth Rate (HEK-293T; [12]): 0
- Growth Rate (HEK-293T; [14]): 0
- Growth Rate (HEK-293T; [15]): 0
- Growth Rate (HEK-293T; [16]): 0
- Growth Rate (Fibroblast [2]; [11]): 0
- Growth Rate (Fibroblast [2]; [13]): 1
- Growth Rate (Fibroblast [2]; [14]): 0
- Growth Rate (Fibroblast [2]; [15]): 0
- Growth Rate (Fibroblast [2]; [16]): 0
